Only some compounds are listed: those with a hit (about 12% of all), similar ones and a draw of the others.
CHOP inhibitor – inhibitors of CHOP induction in ER stress response; CHO-K1 CHOP-promoter luciferase, tunicamycin-induced, 15-18 h; inhibition, % at 10 µM; 220,000 tested, 3.8% active; AID 2732;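 active = compounds that reduced the stress-induced luciferase reporter signal by more than about 70% of percent inhibition, limit read from the data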;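 also: 0% = tunicamycin plus vehicle and 100% = wells without tunicamycin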
Wee1 stabilizer – inhibitors of human Wee1 degradation. P30291. HeLa Luc-Wee1K328M stability, luciferase luminescence; 100% = proteasome inhibitor MG132 effect. reporter increase, % at 5 µM. 220,000 tested, 1.2% active. AID 1321;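 active = activation above the mean of all tested compounds plus 3 SD, set per screening run, cut at about 8.8% in these data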;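 also: cells exposed to compound for 20 h before luminescence read; 0% = DMSO alone and 100% = MG132 at 30 µM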
Rad51 HR inh – blocks human Rad51 in homologous recombination. hRad51 DNA strand exchange, fluorescence dequenching. AID 1385. inhibition, % at 10 µM. 200,000 tested, 0.085% active;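 active = inhibition above 40% at the single screening dose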;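 also: 0% = DMSO control wells and 100% = blanks with heterologous ssDNA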
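Read-out basis: percent inhibition relative to plate controls and blanks / Assay system: human Rad51 nucleoprotein filaments preassembled on unlabelled ssDNA / Timing: filaments 15 min 37 °C, then compound 30 min / Control set: per-plate controls and blanks / Technique: fluorescence dequenching at 485/520 nm / Compound: 10 µM final, single point / Also added: Fluorescein- and BHQ1-tagged 47-mer duplex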
Arbovirus anti – antivirals against arbovirus infection. arbovirus infection cell-based antiviral screen. inhibition, % at 10 µM. 200,000 tested, 0.37% active. AID 1251; in the data active = inhibition above about 30%
PKD1 inh – blocks activity of human protein kinase D1. PKD1 kinase fluorescence polarization assay. inhibition, % (no concentration beside the values). 200,000 tested, 0.056% active
Lmaj promast – reduces viability of Leishmania major promastigotes; resazurin fluorescence viability; inhibition, % at 10 µM; 200,000 tested, 9% active; AID 1063;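 also: promastigotes grown with compound for 44 hours at 28 °C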
Numbers without * were called inactive; / = no result shown. Rule as the data show it, unless noted: active = inhibition above about 50%; inactive = the rest.

SMILES	CHOP inhibitor	Wee1 stabilizer	Rad51 HR inh	Arbovirus anti	PKD1 inh	Lmaj promast
CCOC(=O)c1c(-c2ccc(-c3ccccc3)cc2)csc1NC(=O)CCN1CCOCC1	34.2	-1.4	-3.2	-8.5	-0.9	98.0*
Cc1ccc(N=Nc2ccc(O)c3ncccc23)cc1	30.7	-3.9	3.6	-27.1	-12.9	100.3*
CCOc1ccc(NC(=S)N2CCC(N(C)CCN3CCOCC3)CC2)cc1	14.7	0.5	1.3	1.9	-6.2	45.4
COCCCN(CC(=O)O)S(=O)(=O)c1cccc(Cl)c1	-8.7	1.1	8.4	6.9	0.6	-4.9
CS(=O)(=O)N(CC(=O)Nc1cccc([N+](=O)[O-])c1)c1ccccc1	-8.0	-3.5	2.1	2.6	-2.9	-1.5
N=c1c2c(n(Cc3ccc([N+](=O)[O-])cc3)c3c1CCC3)CCCC2	10.9	0.6	21.9	4.2	6.4	63.6*
C=CCNc1sc(C(=O)c2ccccc2)c(N)c1-c1nc2ccccc2s1	81.8*	-0.9	-23.0	0.8	-4.7	1.1
OC(COc1ccc2cc(Br)ccc2c1)CN1CCOCC1 (stereo not drawn)	6.2	-1.4	1.5	-35.2	-5.7	59.8*
CCOC(=O)C1(CC2CCCCO2)CCN(Cc2nccn2-c2ccc(OC)cc2)CC1 (stereo not drawn)	-8.1	-0.6	/	2.7	-4.5	7.5
CCN(CC)c1ccc2c(C)c(CO)c(=O)oc2c1	15.7	0.6	2.1	-6.1	1.8	2.0
COc1ccccc1NC(=S)NCCc1c[nH]c2ccccc12	3.0	-1.2	14.5	8.9	-2.1	0.8
COc1ccc(Cl)cc1NC(=O)C(C)N1CCN(C/C=C/c2ccccc2)CC1 (stereo not drawn)	73.5*	0.1	3.6	-3.6	-3.4	62.0*
O=C(Nc1cc(Cl)ccc1Cl)c1ccc(-c2ccccc2)cc1	24.2	-0.2	8.0	5.8	-4.3	50.7*
COc1ccc(/C=C/C(=O)C23CC4CC(CC(C4)C2)C3)cc1CN1CCOCC1	47.2	-1.6	10.2	3.1	-1.9	66.3*
CCOC(=O)C1(Cc2cccc(F)c2)CCN(C(=O)c2ccoc2C)CC1	14.4	0.1	-11.2	0.8	-3.9	33.7
Cc1ccc(C(=O)CCNc2ccccc2)o1	25.9	3.0	-6.5	-1.2	-6.1	94.5*
CC(C)(C)c1nnc(N/N=C/c2ccccc2O)n(N)c1=O	45.7	8.3	/	-33.6	-6.8	97.9*
O=C(CC1C(=O)NCCN1Cc1ccc(-c2ccccc2)cc1)NCC1CC1 (stereo not drawn)	1.9	1.7	-8.0	-4.4	-5.0	-3.0
CCOc1ccc(CCNC(=O)C(CCC(N)=O)NC(=O)OCc2ccccc2)cc1OCC (stereo not drawn)	11.2	0.0	26.4	2.9	6.0	-0.8
c1ccc(C2Oc3ccccc3C3CC(c4cccs4)=NN32)cc1 (stereo not drawn)	-19.5	-3.7	-9.6	0.8	4.9	36.5
CC1C(=O)CC(c2ccccc2)N(C)C1c1ccccc1 (stereo not drawn)	78.8*	/	0.7	-1.8	0.2	2.4
Cc1ccc(NC(=O)C2CCCN2C(=O)OC(C)(C)C)cc1C (stereo not drawn)	5.3	10.2*	28.5	/	/	/
C=C(CCC(=O)c1ccccc1)C(=O)c1ccccc1	-8.0	0.2	1.8	-21.6	-8.9	100.2*
Cc1cc(NC(=O)c2c(C)noc2C)no1	10.0	1.2	1.6	/	/	/
CC(=O)Nc1sc2c(c1C(N)=O)CCCC2	4.7	-1.9	-3.0	1.2	-4.2	-5.0
SMILES	CHOP inhibitor	Wee1 stabilizer	Rad51 HR inh	Arbovirus anti	PKD1 inh	Lmaj promast
Clc1ccc(/C=N/N2CCN(Cc3ccccc3Cl)CC2)cc1	20.0	-1.3	0.6	0.8	2.4	-0.9
COc1ccc(N/N=C/c2c(C(=O)O)ccc3ccccc23)cc1	95.7*	2.2	-27.8	/	/	/
Cc1cc(-c2nnc(CCC(=O)N(C)C(C)c3cccs3)o2)no1 (stereo not drawn)	-16.5	-1.0	-26.1	/	/	/
CCCCNC(C(=O)Nc1ccc(Cl)c([N+](=O)[O-])c1)c1ccccc1 (stereo not drawn)	53.1	0.5	2.2	2.4	-1.4	14.1
CCCCC(=O)OCc1nc(N)nc(Nc2ccccc2C)n1	1.8	-2.9	-7.9	-1.5	-8.3	62.7*
O/N=C/c1cc(Br)ccc1OCc1ccc(F)cc1	/	-0.2	-2.8	/	-16.5	99.6*
CC(C)CCN=Cc1c(O)n(-c2ccccc2)c(=O)c2ccccc12	44.6	-0.1	3.7	-8.4	4.8	20.6

Screening results: PubChem BioAssay, several laboratories
